Results reported in PubChem BioAssay AID488885 (Broad Institute, 2010).
Results filed as inconclusive are left out. The source made the active and inactive calls.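 The calls were made as follows: active = compounds raising caspase signal whose fitted half-max concentration is within ten times the top valid dose; inconclusive = flat curve with moderate caspase rise, or unreliable fit; inactive = flat near zero, too weak, or opposite direction.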

System: not listed separately
Assay: apoptosis induction, Mcl1-reliant cancer line – cell-based, HMC1-8 Mcl1-dependent, CaspaseGlo luminescence, dry powder, selectivity assay for A1 inhibitor project, dose response (AID 488885)
Settings: HMC1-8 (Mcl1-dependent) caspase activation, CaspaseGlo luminescence, 4 h; at 150 µM (top of the series)
Method in brief: (§1)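 Material: Low-A1 HMC 1-8 human cancer cells | Input: 2500 cells per well | Buffer or medium: RPMI-1640, 10% FBS | Doses: Test compound delivered to cells by pin transfer | Times: 4 h compound exposure at 37 °C, then 1 h CaspaseGlo | Technique: Luminescence with CaspaseGlo reagent | Measure: Caspase activation derived from luminescence signal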

Question: For `O=C(Oc1cccc(/C=N/Nc2nc(Nc3ccccc3)nc(N3CCOCC3)n2)c1)c1ccco1`, which caspase activation is on record?
Answer: The caspase activation was 3.81% (inactive).

Question: For `Cn1c(=NC(=O)CCl)sc2ccccc21`, which caspase activation is on record?
Answer: The caspase activation was -4.38% (inactive).

Question: Which caspase activation does the source give for `C/C1=C/C(=O)O[C@@H]2C[C@@H](CC[C@H](C)/C=C\CC1)O[C@@](O)(C1CSC(=O)N1)C2` (stereo not given in full) here?
Answer: The caspase activation was 3.84% (inactive).

Question: With `C=C1[C@@H](C)[C@H]2[C@H](Cc3ccccc3)NC(=O)[C@]23OC(=O)/C=C\[C@H](O)CCC[C@@H](C)C/C=C/[C@H]3[C@@H]1O` as the compound, how does the caspase activation read?
Answer: The caspase activation was 4.5% (inactive).

Question: For `Cc1ccc(Sc2c([N+](=O)[O-])c(=O)n(C)c3ccccc23)cc1`, which caspase activation is on record?
Answer: The caspase activation was -9.5% (inactive).

Question: Which caspase activation does the source give for `C=C1[C@@H](C)[C@H]2[C@H](Cc3ccccc3)NC(=O)[C@]23[C@H](OC(C)=O)/C=C/[C@](C)(O)C(=O)[C@@H](C)C/C=C/[C@H]3[C@@H]1O` here?
Answer: The caspase activation was -0.0184% (inactive).

Question: Which caspase activation does the source give for `O=C(CCl)N=c1sccn1Cc1ccccc1Cl` here?
Answer: Its caspase activation is -18.4% (inactive).

Question: For `COc1cc(/C=C(/C#N)c2nc3ccccc3[nH]2)ccc1OCC(=O)Nc1ccccc1C(C)C`, which caspase activation is on record?
Answer: Its caspase activation is 13.5% (inactive).

Question: Which caspase activation does the source give for `CC(=O)OC(C)(C)/C=C/C(=O)[C@](C)(O)C1[C@H](O)C[C@@]2(C)C3CC=C4C(C[C@H](O)C(=O)C4(C)C)[C@]3(C)C(=O)C[C@]12C` (stereo not given in full) here?
Answer: The caspase activation was 17.2% (inactive).

System: HMC1-8 (Mcl1-dependent) caspase activation, CaspaseGlo luminescence, 4 h
Assay: as above
Settings: not given
Method in brief: as §1

Question: For `CC(C)(C)n1nc(-c2ccc(Cl)cc2)c2c(N)ncnc21`, which AC50 is on record?
Answer: Its AC50 is 44.9 µM.
